From ChEMBL document CHEMBL4033630, “Discovery of novel 7-azaindole derivatives bearing dihydropyridazine moiety as c-Met kinase inhibitors” (Eur J Med Chem, 2017)

Tests used:
[1] = target: Hepatocyte growth factor receptor (Homo sapiens, UniProt P08581); test: Inhibition of c-Met (unknown origin) using poly (Glu, Tyr) 4:1 as substrate after 30 mins by HTRF assay
HT-29 [2] = test: Cytotoxicity against human HT-29 cells after 72 hrs by MTT assay; conditions: HT-29, 72 h
A549 [3] = test: Cytotoxicity against human A549 cells after 72 hrs by MTT assay; conditions: A549, 72 h
NCI-H460 = test: Cytotoxicity against human H460 cells after 72 hrs by MTT assay; type: functional, cell-based; conditions: NCI-H460, 72 h
Method in brief: (§1)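 Cells grown in MEM with 10% FBS. About 4 × 10³ cells per well, incubated 24 h at 37°C in 5% CO₂. Compound added at the indicated final concentrations, then 72 h culture. MTT at […] final for 4 h at 37°C. Three independent experiments; IC50 reported as mean.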

U-87 MG [4] = test: Cytotoxicity against human U87MG cells after 72 hrs by MTT assay; type: functional, cell-based, U-87MG ATCC; method in brief: as §1
HT-29 [5] = test: Potency index, ratio of foretinib IC50 to compound IC50 for human HT-29 cells; type: functional
A549 [6] = test: Potency index, ratio of foretinib IC50 to compound IC50 for human A549 cells; type: functional
[7] = Potency index, ratio of foretinib IC50 to compound IC50 for human H460 cells; type: functional
U-87 MG [8] = test: Potency index, ratio of foretinib IC50 to compound IC50 for human U87MG cells; type: functional, U-87MG ATCC
[9] = target: T1, Receptor-type tyrosine-protein kinase FLT3 (Homo sapiens, UniProt P36888); test: Inhibition of Flt-3 (unknown origin) using poly (Glu, Tyr) 4:1 as substrate after 30 mins by HTRF assay
T1 sequence (P36888 whole entry): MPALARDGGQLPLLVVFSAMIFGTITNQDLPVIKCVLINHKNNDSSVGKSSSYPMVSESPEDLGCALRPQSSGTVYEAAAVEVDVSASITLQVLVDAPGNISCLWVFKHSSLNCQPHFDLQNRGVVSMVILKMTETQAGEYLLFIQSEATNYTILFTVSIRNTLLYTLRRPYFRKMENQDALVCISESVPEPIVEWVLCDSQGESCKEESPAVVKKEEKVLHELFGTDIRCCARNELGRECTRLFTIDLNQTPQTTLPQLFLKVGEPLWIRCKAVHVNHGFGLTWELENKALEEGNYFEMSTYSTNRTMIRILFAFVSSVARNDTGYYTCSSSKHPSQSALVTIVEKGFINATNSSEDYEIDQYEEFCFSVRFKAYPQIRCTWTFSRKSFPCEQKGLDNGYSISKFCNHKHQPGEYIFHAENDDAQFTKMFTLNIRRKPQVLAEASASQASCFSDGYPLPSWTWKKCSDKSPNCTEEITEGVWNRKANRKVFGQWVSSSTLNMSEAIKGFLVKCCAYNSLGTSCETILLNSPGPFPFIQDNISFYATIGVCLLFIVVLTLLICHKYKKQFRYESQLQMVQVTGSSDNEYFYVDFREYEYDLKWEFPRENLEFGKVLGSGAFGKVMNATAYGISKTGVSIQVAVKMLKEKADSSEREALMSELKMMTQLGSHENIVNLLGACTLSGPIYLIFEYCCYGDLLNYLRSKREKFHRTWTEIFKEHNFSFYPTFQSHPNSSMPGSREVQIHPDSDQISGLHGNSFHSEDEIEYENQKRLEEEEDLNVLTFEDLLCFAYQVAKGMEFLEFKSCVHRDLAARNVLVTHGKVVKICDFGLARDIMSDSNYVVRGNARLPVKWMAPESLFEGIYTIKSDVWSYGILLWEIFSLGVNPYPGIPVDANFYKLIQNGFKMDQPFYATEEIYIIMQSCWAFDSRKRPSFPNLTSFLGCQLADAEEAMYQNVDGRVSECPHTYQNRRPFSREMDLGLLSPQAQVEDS
Method in brief: (§2)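 Purified kinase protein added to start the reaction on preloaded poly(Glu,Tyr) 4:1 substrate at 20 µg/mL. ATP 10 mM solution in HEPES 50 mM pH 7.0 buffer with DTT, MgCl₂, MnCl₂ and 0.1% NaN₃. Compounds added in 1% DMSO. Reaction run 30 min at 25°C, stopped with Streptavidin-XL665 plus Tk antibody cryptate, read at 320/615 nm. Percent inhibition taken against enzyme-free and full-enzyme controls; IC50 from inhibition curves.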

[10] = target: Platelet-derived growth factor receptor beta (Homo sapiens, UniProt P09619); test: Inhibition of PDGFRbeta (unknown origin) using poly (Glu, Tyr) 4:1 as substrate after 30 mins by HTRF assay; method in brief: as §2
Sequence of Platelet-derived growth factor receptor beta (P09619 whole entry): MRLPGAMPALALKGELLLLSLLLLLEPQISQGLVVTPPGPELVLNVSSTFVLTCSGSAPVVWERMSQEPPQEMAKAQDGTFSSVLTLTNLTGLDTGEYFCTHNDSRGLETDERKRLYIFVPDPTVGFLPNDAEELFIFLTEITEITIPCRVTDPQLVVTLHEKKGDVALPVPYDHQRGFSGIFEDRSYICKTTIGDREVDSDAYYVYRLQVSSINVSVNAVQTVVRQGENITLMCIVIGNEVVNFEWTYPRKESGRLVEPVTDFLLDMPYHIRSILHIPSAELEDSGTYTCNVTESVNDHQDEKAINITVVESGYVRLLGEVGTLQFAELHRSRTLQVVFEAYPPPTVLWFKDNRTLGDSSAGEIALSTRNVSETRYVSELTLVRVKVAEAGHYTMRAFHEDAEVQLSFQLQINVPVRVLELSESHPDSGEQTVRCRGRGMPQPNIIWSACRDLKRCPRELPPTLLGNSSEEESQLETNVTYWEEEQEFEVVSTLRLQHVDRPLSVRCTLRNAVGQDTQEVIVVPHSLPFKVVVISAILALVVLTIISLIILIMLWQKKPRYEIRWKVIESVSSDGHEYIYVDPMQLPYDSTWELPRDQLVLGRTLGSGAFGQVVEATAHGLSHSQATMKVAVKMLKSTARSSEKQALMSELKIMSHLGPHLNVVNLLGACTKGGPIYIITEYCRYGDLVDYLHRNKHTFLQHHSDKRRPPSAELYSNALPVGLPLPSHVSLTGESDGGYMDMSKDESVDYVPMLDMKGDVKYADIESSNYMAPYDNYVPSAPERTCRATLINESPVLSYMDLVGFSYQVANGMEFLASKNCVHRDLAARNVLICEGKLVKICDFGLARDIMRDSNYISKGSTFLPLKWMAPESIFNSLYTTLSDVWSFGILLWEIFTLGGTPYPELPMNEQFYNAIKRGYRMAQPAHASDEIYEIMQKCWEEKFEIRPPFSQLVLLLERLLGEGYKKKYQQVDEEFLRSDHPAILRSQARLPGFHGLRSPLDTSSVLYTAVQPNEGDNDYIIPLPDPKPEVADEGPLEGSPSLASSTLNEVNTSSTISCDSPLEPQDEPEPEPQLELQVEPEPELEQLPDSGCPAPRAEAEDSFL

[11] = target: Mast/stem cell growth factor receptor Kit (Homo sapiens, UniProt P10721); test: Inhibition of c-Kit (unknown origin) using poly (Glu, Tyr) 4:1 as substrate after 30 mins by HTRF assay; method in brief: as §2
Sequence of Mast/stem cell growth factor receptor Kit (P10721 whole entry): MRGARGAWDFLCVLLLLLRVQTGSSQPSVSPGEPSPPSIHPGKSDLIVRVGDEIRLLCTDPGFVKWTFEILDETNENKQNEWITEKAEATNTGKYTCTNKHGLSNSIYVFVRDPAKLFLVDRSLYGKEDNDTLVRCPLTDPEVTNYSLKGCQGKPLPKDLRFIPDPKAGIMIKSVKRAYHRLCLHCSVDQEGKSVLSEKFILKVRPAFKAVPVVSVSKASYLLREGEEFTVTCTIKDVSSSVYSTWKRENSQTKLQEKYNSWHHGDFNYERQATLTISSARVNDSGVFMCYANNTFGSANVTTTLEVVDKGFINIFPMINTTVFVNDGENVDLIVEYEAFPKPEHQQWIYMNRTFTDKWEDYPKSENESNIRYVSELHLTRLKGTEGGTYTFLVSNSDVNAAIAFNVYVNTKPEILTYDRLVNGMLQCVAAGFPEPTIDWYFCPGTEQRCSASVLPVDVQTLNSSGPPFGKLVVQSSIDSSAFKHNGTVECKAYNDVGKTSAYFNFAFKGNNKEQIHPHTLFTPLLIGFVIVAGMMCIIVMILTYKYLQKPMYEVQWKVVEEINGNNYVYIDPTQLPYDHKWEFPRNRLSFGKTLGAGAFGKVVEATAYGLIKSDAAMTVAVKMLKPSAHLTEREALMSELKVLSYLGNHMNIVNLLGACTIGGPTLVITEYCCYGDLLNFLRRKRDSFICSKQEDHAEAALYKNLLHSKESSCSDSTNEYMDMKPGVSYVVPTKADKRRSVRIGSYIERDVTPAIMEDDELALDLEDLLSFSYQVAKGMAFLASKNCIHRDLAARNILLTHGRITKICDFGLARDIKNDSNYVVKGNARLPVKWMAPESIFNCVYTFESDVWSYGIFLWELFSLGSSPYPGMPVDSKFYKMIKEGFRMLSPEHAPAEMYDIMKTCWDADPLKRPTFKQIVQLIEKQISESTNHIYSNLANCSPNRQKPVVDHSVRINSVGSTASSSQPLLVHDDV

[12] = target: Vascular endothelial growth factor receptor 2 (Homo sapiens, UniProt P35968); test: Inhibition of VEGFR-2 (unknown origin) using poly (Glu, Tyr) 4:1 as substrate after 30 mins by HTRF assay; method in brief: as §2
Sequence of Vascular endothelial growth factor receptor 2 (P35968 whole entry): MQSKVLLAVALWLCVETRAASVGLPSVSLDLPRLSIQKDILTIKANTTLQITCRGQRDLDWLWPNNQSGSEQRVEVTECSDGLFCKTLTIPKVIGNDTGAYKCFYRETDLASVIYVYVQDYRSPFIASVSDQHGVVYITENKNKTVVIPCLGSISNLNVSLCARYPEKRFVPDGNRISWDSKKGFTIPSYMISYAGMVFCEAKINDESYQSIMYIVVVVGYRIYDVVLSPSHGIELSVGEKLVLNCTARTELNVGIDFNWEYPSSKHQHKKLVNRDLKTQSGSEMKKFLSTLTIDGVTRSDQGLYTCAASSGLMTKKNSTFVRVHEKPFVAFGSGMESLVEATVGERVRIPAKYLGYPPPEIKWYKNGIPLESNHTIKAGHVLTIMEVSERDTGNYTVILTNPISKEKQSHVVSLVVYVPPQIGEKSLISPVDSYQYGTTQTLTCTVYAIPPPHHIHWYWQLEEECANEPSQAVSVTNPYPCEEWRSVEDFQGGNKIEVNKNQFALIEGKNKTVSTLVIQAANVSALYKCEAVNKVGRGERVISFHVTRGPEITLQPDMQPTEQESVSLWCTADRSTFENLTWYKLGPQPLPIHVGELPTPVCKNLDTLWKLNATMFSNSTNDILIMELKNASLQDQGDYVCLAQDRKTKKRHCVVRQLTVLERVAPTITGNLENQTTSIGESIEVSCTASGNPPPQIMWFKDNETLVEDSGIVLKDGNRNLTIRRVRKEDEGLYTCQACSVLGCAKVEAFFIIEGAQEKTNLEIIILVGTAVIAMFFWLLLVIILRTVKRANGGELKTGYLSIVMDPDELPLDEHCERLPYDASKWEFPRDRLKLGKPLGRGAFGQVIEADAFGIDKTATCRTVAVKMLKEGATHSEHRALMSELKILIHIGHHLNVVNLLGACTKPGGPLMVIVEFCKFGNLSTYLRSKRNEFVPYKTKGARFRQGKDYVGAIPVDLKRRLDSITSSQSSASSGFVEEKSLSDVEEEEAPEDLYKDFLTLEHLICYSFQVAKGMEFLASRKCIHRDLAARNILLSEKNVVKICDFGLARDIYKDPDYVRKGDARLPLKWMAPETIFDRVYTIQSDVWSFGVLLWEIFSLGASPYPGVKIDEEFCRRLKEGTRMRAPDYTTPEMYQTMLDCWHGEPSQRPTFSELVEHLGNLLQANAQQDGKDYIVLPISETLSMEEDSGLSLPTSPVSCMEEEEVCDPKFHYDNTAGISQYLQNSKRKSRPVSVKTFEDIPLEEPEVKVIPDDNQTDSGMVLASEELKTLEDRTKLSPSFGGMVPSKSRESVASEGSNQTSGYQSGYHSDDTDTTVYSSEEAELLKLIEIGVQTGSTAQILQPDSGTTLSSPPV

[13] = target: Epidermal growth factor receptor (Homo sapiens, UniProt P00533); test: Inhibition of EGFR (unknown origin) using poly (Glu, Tyr) 4:1 as substrate after 30 mins by HTRF assay; method in brief: as §2

Sequence of Hepatocyte growth factor receptor (P08581 whole entry): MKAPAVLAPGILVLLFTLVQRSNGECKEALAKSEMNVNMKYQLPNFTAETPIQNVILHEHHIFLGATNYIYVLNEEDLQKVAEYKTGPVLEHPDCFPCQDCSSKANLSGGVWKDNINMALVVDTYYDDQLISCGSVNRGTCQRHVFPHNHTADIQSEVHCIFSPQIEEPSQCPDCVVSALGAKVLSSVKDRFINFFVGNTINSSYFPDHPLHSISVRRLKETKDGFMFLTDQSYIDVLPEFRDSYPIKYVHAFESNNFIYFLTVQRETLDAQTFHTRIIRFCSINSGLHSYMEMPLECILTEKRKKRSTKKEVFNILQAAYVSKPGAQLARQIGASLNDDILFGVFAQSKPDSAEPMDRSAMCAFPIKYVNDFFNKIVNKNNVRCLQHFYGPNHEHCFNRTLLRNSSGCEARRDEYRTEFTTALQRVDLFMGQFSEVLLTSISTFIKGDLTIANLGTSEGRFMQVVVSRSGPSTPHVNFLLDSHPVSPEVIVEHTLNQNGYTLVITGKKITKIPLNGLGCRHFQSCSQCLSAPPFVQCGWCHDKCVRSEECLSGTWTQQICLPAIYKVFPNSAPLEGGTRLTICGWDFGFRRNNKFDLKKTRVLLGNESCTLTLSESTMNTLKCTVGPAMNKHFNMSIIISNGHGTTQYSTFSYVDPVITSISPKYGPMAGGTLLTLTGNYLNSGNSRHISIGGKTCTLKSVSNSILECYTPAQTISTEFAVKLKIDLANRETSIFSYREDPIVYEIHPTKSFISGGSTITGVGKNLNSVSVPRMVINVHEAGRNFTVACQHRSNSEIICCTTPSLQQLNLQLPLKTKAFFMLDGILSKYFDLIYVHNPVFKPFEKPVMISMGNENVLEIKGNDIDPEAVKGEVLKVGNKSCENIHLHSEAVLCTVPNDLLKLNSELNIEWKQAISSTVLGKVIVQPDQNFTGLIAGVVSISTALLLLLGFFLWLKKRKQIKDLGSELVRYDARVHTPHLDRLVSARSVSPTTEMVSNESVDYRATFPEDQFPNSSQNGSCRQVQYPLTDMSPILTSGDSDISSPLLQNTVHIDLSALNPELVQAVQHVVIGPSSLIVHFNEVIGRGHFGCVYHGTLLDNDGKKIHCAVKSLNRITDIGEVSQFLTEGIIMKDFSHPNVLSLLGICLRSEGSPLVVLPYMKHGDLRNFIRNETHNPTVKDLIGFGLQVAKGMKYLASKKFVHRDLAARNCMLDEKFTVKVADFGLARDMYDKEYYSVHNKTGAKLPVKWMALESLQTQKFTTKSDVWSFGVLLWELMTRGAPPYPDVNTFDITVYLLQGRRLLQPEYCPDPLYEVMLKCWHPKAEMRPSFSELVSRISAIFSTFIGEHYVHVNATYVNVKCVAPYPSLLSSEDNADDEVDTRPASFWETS

SMILES	IC50 [1] [nM]	other results
Cc1cc(=O)n(-c2ccc(Cl)cc2Cl)nc1C(=O)Nc1ccc(Oc2ccnc3[nH]ccc23)cc1	56.3	
Cc1ccc(C)c(-n2nc(C(=O)Nc3ccc(Oc4ccnc5[nH]ccc45)cc3)c(C)cc2=O)c1	33.5	
Cc1cc(=O)n(-c2ccccc2C(F)(F)F)nc1C(=O)Nc1ccc(Oc2ccnc3c2ccn3C)cc1	46.3	
Cc1cc(=O)n(-c2ccccc2C(F)(F)F)nc1C(=O)Nc1ccc(Oc2ccnc3[nH]ccc23)cc1	39.5	
Cc1cc(=O)n(-c2ccc(Cl)cc2Cl)nc1C(=O)Nc1ccc(Oc2ccnc3c2ccn3C)cc1	49.2	
Cc1ccc(C)c(-n2nc(C(=O)Nc3ccc(Oc4ccnc5c4ccn5C)cc3)c(C)cc2=O)c1	41.3	
Cc1cc(=O)n(-c2ccccc2)nc1C(=O)Nc1ccc(Oc2ccnc3c2ccn3C)cc1	19.5	
Cc1cc(=O)n(-c2ccc(Br)cc2F)nc1C(=O)Nc1ccc(Oc2ccnc3c2ccn3C)cc1	36.2	
Cc1cc(=O)n(-c2cccc(C(F)(F)F)c2)nc1C(=O)Nc1ccc(Oc2ccnc3[nH]ccc23)cc1	35.3	
Cc1cc(=O)n(-c2ccc(Cl)cc2Cl)nc1C(=O)Nc1ccc(Oc2ccnc3[nH]ccc23)c(F)c1	22.4	
Cc1cc(=O)n(-c2ccccc2)nc1C(=O)Nc1ccc(Oc2ccnc3[nH]ccc23)cc1	18.3	
Cc1cc(=O)n(-c2ccc(F)c(Cl)c2)nc1C(=O)Nc1ccc(Oc2ccnc3c2ccn3C)cc1	45.3	
COc1ccc(-n2nc(C(=O)Nc3ccc(Oc4ccnc5[nH]ccc45)cc3)c(C)cc2=O)cc1	46.9	
Cc1cc(=O)n(-c2ccc(F)c(Cl)c2)nc1C(=O)Nc1ccc(Oc2ccnc3[nH]ccc23)cc1	42.2	
Cc1cc(=O)n(-c2cccc(C(F)(F)F)c2)nc1C(=O)Nc1ccc(Oc2ccnc3c2ccn3C)cc1	32.2	
Cc1cc(=O)n(-c2cccc(C(F)(F)F)c2)nc1C(=O)Nc1ccc(Oc2ccnc3c2ccn3C)c(F)c1	29.3	IC50 (HT-29 [2]): 360 nM; IC50 (A549 [3]): 620 nM; IC50 (NCI-H460): 520 nM; IC50 (U-87 MG [4]): 2310 nM
COc1ccc(-n2nc(C(=O)Nc3ccc(Oc4ccnc5[nH]ccc45)c(F)c3)c(C)cc2=O)cc1	18.3	
Cc1ccccc1-n1nc(C(=O)Nc2ccc(Oc3ccnc4[nH]ccc34)cc2)c(C)cc1=O	19.1	
Cc1cc(=O)n(-c2ccc(Br)cc2F)nc1C(=O)Nc1ccc(Oc2ccnc3[nH]ccc23)cc1	41.2	

The remaining molecules from weak to strong by IC50 [1], led by results:

IC50 [1] [nM]	SMILES	other results
18.2	Cc1cc(=O)n(-c2ccc(Br)cc2F)nc1C(=O)Nc1ccc(Oc2ccnc3[nH]ccc23)c(F)c1	
15.3	Cc1cc(=O)n(-c2cccc(F)c2)nc1C(=O)Nc1ccc(Oc2ccnc3c2ccn3C)cc1	IC50 (HT-29 [2]): 320 nM; IC50 (A549 [3]): 410 nM; IC50 (NCI-H460): 320 nM; IC50 (U-87 MG [4]): 8820 nM
14.4	Cc1cc(=O)n(-c2ccccc2F)nc1C(=O)Nc1ccc(Oc2ccnc3c2ccn3C)cc1	
12.6	Cc1cc(=O)n(-c2ccccc2F)nc1C(=O)Nc1ccc(Oc2ccnc3[nH]ccc23)cc1	
11.6	Cc1cc(=O)n(-c2cccc(F)c2)nc1C(=O)Nc1ccc(Oc2ccnc3[nH]ccc23)cc1	IC50 (HT-29 [2]): 210 nM; IC50 (A549 [3]): 420 nM; IC50 (NCI-H460): 190 nM; IC50 (U-87 MG [4]): 3420 nM
11.2	Cc1cc(=O)n(-c2ccccc2C(F)(F)F)nc1C(=O)Nc1ccc(Oc2ccnc3[nH]ccc23)c(F)c1	
10.5	Cc1cc(=O)n(-c2cccc(Br)c2)nc1C(=O)Nc1ccc(Oc2ccnc3c2ccn3C)cc1	
10.3	Cc1ccccc1-n1nc(C(=O)Nc2ccc(Oc3ccnc4[nH]ccc34)c(F)c2)c(C)cc1=O	
9.21	Cc1cc(=O)n(-c2ccc(F)cc2)nc1C(=O)Nc1ccc(Oc2ccnc3c2ccn3C)cc1	
8.42	Cc1cc(=O)n(-c2ccc(F)cc2)nc1C(=O)Nc1ccc(Oc2ccnc3[nH]ccc23)cc1	IC50 (HT-29 [2]): 140 nM; IC50 (A549 [3]): 230 nM; IC50 (NCI-H460): 160 nM; IC50 (U-87 MG [4]): 5460 nM
5.61	Cc1cc(=O)n(-c2cccc(F)c2)nc1C(=O)Nc1ccc(Oc2ccnc3[nH]ccc23)c(F)c1	
5.02	Cc1cc(=O)n(-c2ccccc2F)nc1C(=O)Nc1ccc(Oc2ccnc3[nH]ccc23)c(F)c1	
1.06	Cc1cc(=O)n(-c2ccc(F)cc2)nc1C(=O)Nc1ccc(Oc2ccnc3[nH]ccc23)c(F)c1	IC50 (HT-29 [2]): 39 nM; IC50 (A549 [3]): 46 nM; IC50 (NCI-H460): 91 nM; IC50 (U-87 MG [4]): 760 nM; Ratio IC50 (HT-29 [5]): 6.4; Ratio IC50 (A549 [6]): 7.8; Ratio IC50 [7]: 3.2; Ratio IC50 (U-87 MG [8]): 1.3; IC50 [9]: 1.32 nM; IC50 [10]: 3.26 nM; IC50 [11]: 318 nM; IC50 [12]: 672 nM; IC50 [13]: 725 nM
